Each structure is given as a SMILES string.

14 compounds from ChEMBL document CHEMBL1121363, “DNA intercalating compounds as potential antitumor agents. 2. Preparation and properties of 7H-pyridocarbazole dimers” (1980) can be followed below.

In assay [1] the test system is Calf thymus DNA. Nature of the assay: Displacement of ethidium from DNA of calf thymus at pH 7.4. As to conditions: Bos taurus. The class given is nucleic-acid assay. The gist of the method:
(§1)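 Ethidium dimer (6.4 × 10⁻⁷ M) pre-bound to calf thymus DNA (1.6 × 10⁻⁶ M base pairs), 24 h equilibration with competing dimer, 20 °C, in 0.2 M sodium acetate pH 5 or 0.1 M NaCl/0.1 M Tris-HCl pH 7.4. Fluorescence ex 540, em 610 nm. rf50 = ratio of total dimer to DNA base pairs displacing 50% of bound ethidium dimer.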

The subject of assay [2] is Mus musculus. Nature of the assay: Evaluated for the antitumor activity against L1210 Murine leukemia at optimum intraperitoneal dose 0.5 of the MTD.
Assay [3] concerns Calf thymus DNA. The assay can be described thus: Dimer binding constant for DNA of calf thymus at pH 5. The class given is nucleic-acid assay. As to conditions: Bos taurus. Summed up: (§2)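 Fluorimetric competition: calf thymus DNA (B = 1.6 × 10⁻⁶ M base pairs) with ethidium dimer (6.4 × 10⁻⁷ M) equilibrated 24 h with varied dimer concentrations, 20 °C. Buffers: 0.2 M sodium acetate pH 5, or 0.1 M NaCl/0.1 M Tris-HCl pH 7.4. Ex 540/em 610 nm. Displacement curve fitted to McGhee–von Hippel equations using n set by ethidium bromide competition, giving Kap.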

The test system of assay [4] is Calf thymus DNA. The assay can be described thus: Dimer binding constant for DNA of calf thymus at pH 7.4. It is filed as nucleic-acid assay. As to conditions: Bos taurus. Summed up: as §2
In assay [5] the test system is Calf thymus DNA. Nature of the assay: Displacement of ethidium from DNA of calf thymus at pH 5. It is filed as nucleic-acid assay. As to conditions: Bos taurus. The gist of the method: as §1
Assay [6] has as its system Mus musculus. The assay can be described thus: Evaluated for the antitumor activity against L1210 Murine leukemia at optimum intraperitoneal dose 0.8 of the MTD.
Assay [7] relates to Mus musculus. Nature of the assay: Evaluated for the antitumor activity against L1210 Murine leukemia at optimum intraperitoneal dose 0.25 of the MTD.
In assay [8] the test system is Mus musculus. The assay can be described thus: Evaluated for the antitumor activity against L1210 Murine leukemia at optimum intraperitoneal dose 0.2 of the MTD.
For assay [9], the system named is Mus musculus. The assay can be described thus: Evaluated for the antitumor activity against L1210 Murine leukemia at optimum intraperitoneal dose 0.4 of the MTD.

What is called T/C is the ratio of treated to control. As to `[Cl-].[Cl-].c1ccc2c(c1)[nH]c1ccc3cc[n+](CCN4CCC(C5CCN(CC[n+]6ccc7ccc8[nH]c9ccccc9c8c7c6)CC5)CC4)cc3c12`, the rf50 in assay [1] is 1.4; in assay [5], 0.4. This compound returned a T/C in assay [2] of 121%. Further, the K app in assay [3] worked out at 3e+08; in assay [4], 5e+06.

Take `COc1ccc2[nH]c3c(C)c4cc[n+](CCN5CCC(C6CCN(CC[n+]7ccc8c(C)c9[nH]c%10ccc(OC)cc%10c9c(C)c8c7)CC6)CC5)cc4c(C)c3c2c1`: the K app amounted to 2e+08 in assay [3] and 1e+06 in assay [4].

For `COc1ccc2c(c1)c1c3c[n+](CCN4CCC(C5CCN(CC[n+]6ccc7ccc8c(c7c6)c6cc(OC)ccc6n8C)CC5)CC4)ccc3ccc1n2C.[Cl-].[Cl-]`, the rf50 in [1] worked out at 0.72; in assay [5] it was 0.4. For the same compound, the values for the K app in [3] and in assay [4] were 3e+08 and 2e+07, respectively. Besides, the T/C in [6] is 155%.

As for `Oc1ccc2[nH]c3ccc4c[n+](CCN5CCC(C6CCN(CC[n+]7ccc8c(ccc9[nH]c%10ccc(O)cc%10c98)c7)CC6)CC5)ccc4c3c2c1`, the values for the rf50 in assay [1] and in assay [5] were 13 and 0.5, respectively. The K app came out at 2e+08 in assay [3] and 500000 in [4].

Take `Cc1c2cc[n+](CCN3CCC(C4CCN(CC[n+]5ccc6c(C)c7[nH]c8ccc(O)cc8c7c(C)c6c5)CC4)CC3)cc2c(C)c2c1[nH]c1ccc(O)cc12`: the results for the K app in [3] and in assay [4] were 1e+08 and 1e+06, respectively.

Turning to `COc1ccc2c(c1)c1c3cc[n+](CCN4CCC(C5CCN(CC[n+]6ccc7c(ccc8c7c7cc(OC)ccc7n8C)c6)CC5)CC4)cc3ccc1n2C`, the rf50 in assay [1] was 1.2; in assay [5], 0.32. In addition, the K app in assay [3] amounted to 5e+08; in assay [4], 6e+06.

In the case of `COc1ccc2[nH]c3ccc4cc[n+](CCN5CCC(C6CCN(CC[n+]7ccc8ccc9[nH]c%10ccc(OC)cc%10c9c8c7)CC6)CC5)cc4c3c2c1.[Cl-].[Cl-]` [DITERCALINIUM CHLORIDE], the rf50 in [1] came out at 0.96; in assay [5] it was 0.32. Further, the T/C in [7] was found to be 216%. For the same compound, the K app in assay [3] was determined as 5e+08; in assay [4], 1e+07.

`COc1ccc2[nH]c3ccc4cc[n+](CC(O)CN5CCC(C6CCN(CC(O)C[n+]7ccc8ccc9[nH]c%10ccc(OC)cc%10c9c8c7)CC6)CC5)cc4c3c2c1` (stereo not drawn): the rf50 is 0.72 in [1] and 0.24 in assay [5]. For the same compound, the figures for the K app in assay [3] and in assay [4] were 1e+09 and 2e+07, respectively.

With `COc1ccc2[nH]c3ccc4cc[n+](CCCCCCCCCC[n+]5ccc6ccc7[nH]c8ccc(OC)cc8c7c6c5)cc4c3c2c1.[Br-].[Br-]`, the rf50 stood at 3 in assay [1] and 2.4 in assay [5]. The same compound returned a T/C in assay [2] of 124%. Besides, the K app in assay [3] and in [4] was 3e+06 throughout.

With `COc1ccc2c(c1)c1c3c[n+](CCN4CCCCC4)ccc3ccc1n2C`, the rf50 came out at 20 in [1] and 9.5 in assay [5]. For the same compound, the values for the K app in [3] and in assay [4] were 1.8e+06 and 300000, respectively.

In assay [8], `COc1ccc2[nH]c3ccc4c[n+](CCN5CCC(C6CCN(CC[n+]7ccc8c(ccc9[nH]c%10ccc(OC)cc%10c98)c7)CC6)CC5)ccc4c3c2c1.[Cl-].[Cl-]` came in with a T/C of 130%. For the same compound, the rf50 in [1] is 3.4; in assay [5], 0.32. For the same compound, the K app in assay [3] turned out to be 5e+08; in assay [4], 3e+06.

For the compound `COc1ccc2[nH]c3ccc4cc[n+](CCN5CCC(CCCC6CCN(CC[n+]7ccc8ccc9[nH]c%10ccc(OC)cc%10c9c8c7)CC6)CC5)cc4c3c2c1`, the rf50 in [1] is 2.24; in assay [5], 0.25. Also, the K app in assay [3] is 1e+09; in [4] it was 4e+06.

Consider `Oc1ccc2[nH]c3ccc4cc[n+](CCN5CCC(C6CCN(CC[n+]7ccc8ccc9[nH]c%10ccc(O)cc%10c9c8c7)CC6)CC5)cc4c3c2c1.[Cl-].[Cl-]`, for which the results for the rf50 in assay [1] and in assay [5] were 1.2 and 0.32, respectively. Moreover, the K app was 5e+08 in assay [3] and 1e+07 in assay [4]. The T/C in assay [9] was found to be 157%.

On to `COc1ccc2[nH]c3ccc4cc[n+](CCN(C)CCCCCN(C)CC[n+]5ccc6ccc7[nH]c8ccc(OC)cc8c7c6c5)cc4c3c2c1`, for which the rf50 amounted to 8.4 in assay [1] and 0.8 in assay [5]. Also, the K app in assay [3] worked out at 1e+08; in [4], 8e+06.
